From ChEMBL document CHEMBL1125214, “Synthesis and adenosine receptor affinity of a series of pyrazolo[3,4-d]pyrimidine analogues of 1-methylisoguanosine” (J Med Chem, 1991)

Biological target: T1, Adenosine receptor A1 (Rattus norvegicus, UniProt P25099)
T1 sequence (P25099 whole entry): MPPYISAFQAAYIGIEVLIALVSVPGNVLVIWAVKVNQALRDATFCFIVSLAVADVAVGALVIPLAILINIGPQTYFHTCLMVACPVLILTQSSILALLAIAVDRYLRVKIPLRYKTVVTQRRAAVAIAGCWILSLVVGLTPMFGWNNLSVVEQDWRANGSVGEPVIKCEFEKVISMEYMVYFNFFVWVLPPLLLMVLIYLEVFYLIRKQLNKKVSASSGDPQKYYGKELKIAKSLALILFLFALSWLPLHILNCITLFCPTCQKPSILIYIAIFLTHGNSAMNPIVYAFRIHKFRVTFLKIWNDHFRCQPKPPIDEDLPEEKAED
Assay: Inhibitory concentration against R[3H]-N6-PIA binding to adenosine A1 receptor in rat whole brain membrane
Format: cell membranes
Conditions: not given
Procedure, shortened: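 Rat whole-brain synaptosomal membranes were made by sucrose homogenization and 14500g pelleting. They were pretreated with adenosine deaminase (2 IU/mL, 37 °C, 30 min). Assay: membranes at 100-200 µg/mL, 2 nM R-[3H]N6-PIA, 50 mM Tris-HCl pH 7.4 with 1 mM MgCl2, 60 min at 37 °C. Compounds in DMSO. Nonspecific binding defined with 100 µM R-N6-PIA. GF/B filtration and scintillation counting. At least three runs in triplicate.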

SMILES	IC50
CCCCn1c(=O)[nH]c2c(cnn2-c2ccccc2)c1=N	9.6 µM
CCn1c(=O)[nH]c2c(cnn2-c2cccc(Cl)c2)c1=N	19.8 µM
CCCn1c(=O)[nH]c2c(cnn2-c2ccccc2)c1=N	50.7 µM
CCn1c(=O)[nH]c2c(cnn2-c2ccccc2)c1=N	20.1 µM
CCCn1c(=O)[nH]c2c(cnn2-c2cccc(Cl)c2)c1=N	14.6 µM

Biological target: T2, Adenosine receptor A1 (Rattus norvegicus) (UniProt P25099)
T2 sequence (whole entry): T1 sequence (P25099 whole entry)
Assay: Inhibition of radioligand R[3H]-N6-PIA binding to adenosine A1 receptors in rat whole brain membrane at 20 uM concentration.
Format: cell membranes
Conditions: not given
Procedure, shortened: (§1)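 Rat whole-brain synaptosomal membranes were made by sucrose homogenization and 14500g pelleting. They were pretreated with adenosine deaminase (2 IU/mL, 37 °C, 30 min). Assay: membranes at 100-200 µg/mL, 2 nM R-[3H]N6-PIA, 50 mM Tris-HCl pH 7.4 with 1 mM MgCl2, 60 min at 37 °C. Compounds in DMSO. Nonspecific binding defined with 100 µM R-N6-PIA. GF/B filtration and scintillation counting. […] At least three runs in triplicate.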

SMILES	inhibition
Cn1c(=O)[nH]c2c(cnn2-c2ccccc2)c1=N	30%
CCCCn1c(=O)[nH]c2c(cnn2-c2ccccc2)c1=N	72%
Cn1c(=O)[nH]c2c(cnn2-c2ccc(Cl)cc2)c1=N	37%
CCCn1ncc2c(=N)n(C)c(=O)[nH]c21	5%
Cn1c(=O)[nH]c2c(cnn2-c2cc(Cl)cc(Cl)c2)c1=N	29%
CCn1c(=O)[nH]c2c(cnn2-c2cccc(Cl)c2)c1=N	70%
Cn1c(=O)[nH]c2c(cnn2-c2cccc(Cl)c2)c1=N	53%
Cn1c(=O)[nH]c2c(cnn2-c2ccc(Cl)cc2Cl)c1=N	9%
CCCn1c(=O)[nH]c2c(cnn2-c2ccccc2)c1=N	52%
Cn1c(=O)[nH]c2c(cnn2-c2ccc(N)cc2)c1=N	0%
CCn1c(=O)[nH]c2c(cnn2-c2ccccc2)c1=N	58%
Cn1c(=O)[nH]c2c(cnn2-c2cccc(Br)c2)c1=N	40%
Cn1c(=O)[nH]c2c(cnn2-c2ccccc2Cl)c1=N	7%
Cn1c(=O)[nH]c2c(cnn2-c2ccccc2[N+](=O)[O-])c1=N	5%
Cn1c(=O)[nH]c2c(cnn2-c2cc(Cl)ccc2Cl)c1=N	1%
N=c1c2cnn(-c3ccccc3)c2[nH]c(=O)n1-c1ccccc1	25%
Cn1c(=O)[nH]c2c(cnn2-c2ccccc2Br)c1=N	6%
CCCn1c(=O)[nH]c2c(cnn2-c2cccc(Cl)c2)c1=N	68%
Cn1c(=O)[nH]c2c(cnn2-c2cccc(F)c2)c1=N	44%
Cn1c(=O)[nH]c2c(cnn2-c2ccc(F)cc2)c1=N	26%
Cn1c(=O)[nH]c2c(cnn2C)c1=N	6%
Cn1c(=O)[nH]c2c(cnn2-c2cccc([N+](=O)[O-])c2)c1=N	2%
Cn1c(=O)[nH]c2c(cnn2-c2ccc(Br)cc2)c1=N	34%
Cn1c(=O)[nH]c2c(cnn2-c2ccccc2F)c1=N	8%
Cn1c(=O)[nH]c2c(cnn2-c2ccccc2N)c1=N	0%
Cn1c(=O)[nH]c2c(cnn2-c2cccc(N)c2)c1=N	0%
Cn1c(=O)[nH]c2c(cnn2-c2ccc([N+](=O)[O-])cc2)c1=N	5%
CCCCn1c(=O)[nH]c2c(cnn2-c2cccc(Cl)c2)c1=N	58%

Biological target: Adenosine receptors; A1 & A2 (Rattus norvegicus) (UniProt P29276+P25099+P30543)
Assay: Ratio of IC50 for A2 and A1 receptor binding
Format: protein assay
Conditions: not given

SMILES	Ratio
CCCCn1c(=O)[nH]c2c(cnn2-c2ccccc2)c1=N	2.6
CCn1c(=O)[nH]c2c(cnn2-c2cccc(Cl)c2)c1=N	1.2
CCCn1c(=O)[nH]c2c(cnn2-c2ccccc2)c1=N	1
CCn1c(=O)[nH]c2c(cnn2-c2ccccc2)c1=N	4.1
CCCn1c(=O)[nH]c2c(cnn2-c2cccc(Cl)c2)c1=N	3.2

Tested on: not listed separately
Assay: Hydrophobicity index measured by retention time on a reverse phase HPLC column.
Format: ADME
Conditions: not given

SMILES	k'
Cn1c(=O)[nH]c2c(cnn2-c2ccccc2)c1=N	2.6
CCCCn1c(=O)[nH]c2c(cnn2-c2ccccc2)c1=N	18.5
Cn1c(=O)[nH]c2c(cnn2-c2ccc(Cl)cc2)c1=N	13.6
CCCn1ncc2c(=N)n(C)c(=O)[nH]c21	0.8
Cn1c(=O)[nH]c2c(cnn2-c2cc(Cl)cc(Cl)c2)c1=N	> 36.5
CCn1c(=O)[nH]c2c(cnn2-c2cccc(Cl)c2)c1=N	21.9
Cn1c(=O)[nH]c2c(cnn2-c2cccc(Cl)c2)c1=N	14.2
Cn1c(=O)[nH]c2c(cnn2-c2ccc(Cl)cc2Cl)c1=N	7.1
CCCn1c(=O)[nH]c2c(cnn2-c2ccccc2)c1=N	7.5
Cn1c(=O)[nH]c2c(cnn2-c2ccc(N)cc2)c1=N	0.3
CCn1c(=O)[nH]c2c(cnn2-c2ccccc2)c1=N	4.2
Cn1c(=O)[nH]c2c(cnn2-c2cccc(Br)c2)c1=N	17.5
Cn1c(=O)[nH]c2c(cnn2-c2ccccc2Cl)c1=N	1.7
Cn1c(=O)[nH]c2c(cnn2-c2ccccc2[N+](=O)[O-])c1=N	0.9
Cn1c(=O)[nH]c2c(cnn2-c2cc(Cl)ccc2Cl)c1=N	4.8
N=c1c2cnn(-c3ccccc3)c2[nH]c(=O)n1-c1ccccc1	5.1
Cn1c(=O)[nH]c2c(cnn2-c2ccccc2Br)c1=N	1.8
CCCn1c(=O)[nH]c2c(cnn2-c2cccc(Cl)c2)c1=N	> 36.5
Cn1c(=O)[nH]c2c(cnn2-c2cccc(F)c2)c1=N	5.8
Cn1c(=O)[nH]c2c(cnn2-c2ccc(F)cc2)c1=N	4.1
Cn1c(=O)[nH]c2c(cnn2C)c1=N	0.1
Cn1c(=O)[nH]c2c(cnn2-c2cccc([N+](=O)[O-])c2)c1=N	> 36.5
Cn1c(=O)[nH]c2c(cnn2-c2ccc(Br)cc2)c1=N	18.9
Cn1c(=O)[nH]c2c(cnn2-c2ccccc2F)c1=N	1.1
Cn1c(=O)[nH]c2c(cnn2-c2ccccc2N)c1=N	0.8
Cn1c(=O)[nH]c2c(cnn2-c2cccc(N)c2)c1=N	0.7
Cn1c(=O)[nH]c2c(cnn2-c2ccc([N+](=O)[O-])cc2)c1=N	> 36.5
CCCCn1c(=O)[nH]c2c(cnn2-c2cccc(Cl)c2)c1=N	> 36.5

Biological target: T1, Adenosine receptor A1
Assay: Inhibitory concentration against R[3H]-N6-PIA binding to adenosine A1 receptors in rat whole brain membrane
Format: cell membranes
Conditions: not given
Procedure, shortened: as §1

SMILES	IC50
Cn1c(=O)[nH]c2c(cnn2-c2cccc(Cl)c2)c1=N	16.5 µM

Biological target: Adenosine A2 receptor (Rattus norvegicus) (UniProt P29276+P30543)
Assay: Inhibition of radioligand R[3H]-CGS 21680 binding to adenosine A2 receptors in rat striatal membrane at 20 uM concentration.
Format: cell membranes
Conditions: Striatum
Procedure, shortened: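 Striata from male Wistar rats (300-400 g) were homogenized in 50 mM Tris-HCl pH 7.4 with 10 mM MgCl2 and pelleted twice at 48000g. Assay: membranes at 100-200 µg/mL, 5 nM [3H]CGS 21680, 90 min at 23 °C. Nonspecific binding defined with 20 µM 2-chloroadenosine. Filtration and counting as in the A1 assay. Compounds tested at 20 µM; result expressed as % inhibition of control binding.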

SMILES	inhibition
Cn1c(=O)[nH]c2c(cnn2-c2ccccc2)c1=N	7%
CCCCn1c(=O)[nH]c2c(cnn2-c2ccccc2)c1=N	21%
Cn1c(=O)[nH]c2c(cnn2-c2ccc(Cl)cc2)c1=N	0%
CCCn1ncc2c(=N)n(C)c(=O)[nH]c21	0%
Cn1c(=O)[nH]c2c(cnn2-c2cc(Cl)cc(Cl)c2)c1=N	0%
CCn1c(=O)[nH]c2c(cnn2-c2cccc(Cl)c2)c1=N	24%
Cn1c(=O)[nH]c2c(cnn2-c2cccc(Cl)c2)c1=N	29%
Cn1c(=O)[nH]c2c(cnn2-c2ccc(Cl)cc2Cl)c1=N	0%
CCCn1c(=O)[nH]c2c(cnn2-c2ccccc2)c1=N	7%
Cn1c(=O)[nH]c2c(cnn2-c2ccc(N)cc2)c1=N	0%
CCn1c(=O)[nH]c2c(cnn2-c2ccccc2)c1=N	16%
Cn1c(=O)[nH]c2c(cnn2-c2cccc(Br)c2)c1=N	1%
Cn1c(=O)[nH]c2c(cnn2-c2ccccc2Cl)c1=N	0%
Cn1c(=O)[nH]c2c(cnn2-c2ccccc2[N+](=O)[O-])c1=N	7%
Cn1c(=O)[nH]c2c(cnn2-c2cc(Cl)ccc2Cl)c1=N	3%
N=c1c2cnn(-c3ccccc3)c2[nH]c(=O)n1-c1ccccc1	0%
Cn1c(=O)[nH]c2c(cnn2-c2ccccc2Br)c1=N	0%
CCCn1c(=O)[nH]c2c(cnn2-c2cccc(Cl)c2)c1=N	35%
Cn1c(=O)[nH]c2c(cnn2-c2cccc(F)c2)c1=N	22%
Cn1c(=O)[nH]c2c(cnn2-c2ccc(F)cc2)c1=N	0%
Cn1c(=O)[nH]c2c(cnn2C)c1=N	0%
Cn1c(=O)[nH]c2c(cnn2-c2cccc([N+](=O)[O-])c2)c1=N	1%
Cn1c(=O)[nH]c2c(cnn2-c2ccc(Br)cc2)c1=N	7%
Cn1c(=O)[nH]c2c(cnn2-c2ccccc2F)c1=N	0%
Cn1c(=O)[nH]c2c(cnn2-c2ccccc2N)c1=N	0%
Cn1c(=O)[nH]c2c(cnn2-c2cccc(N)c2)c1=N	0%
Cn1c(=O)[nH]c2c(cnn2-c2ccc([N+](=O)[O-])cc2)c1=N	0%
CCCCn1c(=O)[nH]c2c(cnn2-c2cccc(Cl)c2)c1=N	38%

Biological target: Adenosine A2 receptor (Rattus norvegicus, UniProt P29276+P30543)
Assay: Inhibitory concentration against [3H]CGS 21680 binding to adenosine A2 receptors in rat striatal membrane
Conditions: not given

SMILES	IC50
CCCCn1c(=O)[nH]c2c(cnn2-c2ccccc2)c1=N	24.8 µM
CCn1c(=O)[nH]c2c(cnn2-c2cccc(Cl)c2)c1=N	23.5 µM
CCCn1c(=O)[nH]c2c(cnn2-c2ccccc2)c1=N	50.2 µM
CCn1c(=O)[nH]c2c(cnn2-c2ccccc2)c1=N	81.8 µM
CCCn1c(=O)[nH]c2c(cnn2-c2cccc(Cl)c2)c1=N	47.3 µM
CCCCn1c(=O)[nH]c2c(cnn2-c2cccc(Cl)c2)c1=N	19.2 µM
